From ChEMBL document CHEMBL4706482, “Structural optimization of aminopyrimidine-based CXCR4 antagonists” (Eur J Med Chem, 2020)
Active and inactive are the calls of the source. The rule behind the calls is not given here.

Legend:
[1] = target: T1, C-X-C chemokine receptor type 4 (Homo sapiens, UniProt P61073); assay: Antagonist activity at CXCR4 in human HPBALL cells assessed as inhibition of APC-conjugate clone 12G5 antibody signal incubated for 3 hrs by flow cytometric analysis; assay type: cell-based
Target sequence in this assay (P61073 whole entry): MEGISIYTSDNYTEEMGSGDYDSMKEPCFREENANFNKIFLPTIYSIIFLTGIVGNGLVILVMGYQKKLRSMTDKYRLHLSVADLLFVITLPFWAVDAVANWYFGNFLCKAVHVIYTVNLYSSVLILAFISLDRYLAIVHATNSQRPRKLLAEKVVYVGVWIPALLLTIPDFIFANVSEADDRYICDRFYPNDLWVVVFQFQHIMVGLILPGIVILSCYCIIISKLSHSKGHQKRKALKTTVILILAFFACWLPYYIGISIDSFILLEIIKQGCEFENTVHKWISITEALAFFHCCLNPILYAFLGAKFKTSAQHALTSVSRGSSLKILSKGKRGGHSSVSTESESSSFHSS

[2] = target: Voltage-gated inwardly rectifying potassium channel KCNH2 (Homo sapiens, UniProt Q12809); assay: Inhibition of human ERG stably expressed in CHO cells after 4 mins; assay type: cell-based
Chain of Voltage-gated inwardly rectifying potassium channel KCNH2 (Q12809 whole entry): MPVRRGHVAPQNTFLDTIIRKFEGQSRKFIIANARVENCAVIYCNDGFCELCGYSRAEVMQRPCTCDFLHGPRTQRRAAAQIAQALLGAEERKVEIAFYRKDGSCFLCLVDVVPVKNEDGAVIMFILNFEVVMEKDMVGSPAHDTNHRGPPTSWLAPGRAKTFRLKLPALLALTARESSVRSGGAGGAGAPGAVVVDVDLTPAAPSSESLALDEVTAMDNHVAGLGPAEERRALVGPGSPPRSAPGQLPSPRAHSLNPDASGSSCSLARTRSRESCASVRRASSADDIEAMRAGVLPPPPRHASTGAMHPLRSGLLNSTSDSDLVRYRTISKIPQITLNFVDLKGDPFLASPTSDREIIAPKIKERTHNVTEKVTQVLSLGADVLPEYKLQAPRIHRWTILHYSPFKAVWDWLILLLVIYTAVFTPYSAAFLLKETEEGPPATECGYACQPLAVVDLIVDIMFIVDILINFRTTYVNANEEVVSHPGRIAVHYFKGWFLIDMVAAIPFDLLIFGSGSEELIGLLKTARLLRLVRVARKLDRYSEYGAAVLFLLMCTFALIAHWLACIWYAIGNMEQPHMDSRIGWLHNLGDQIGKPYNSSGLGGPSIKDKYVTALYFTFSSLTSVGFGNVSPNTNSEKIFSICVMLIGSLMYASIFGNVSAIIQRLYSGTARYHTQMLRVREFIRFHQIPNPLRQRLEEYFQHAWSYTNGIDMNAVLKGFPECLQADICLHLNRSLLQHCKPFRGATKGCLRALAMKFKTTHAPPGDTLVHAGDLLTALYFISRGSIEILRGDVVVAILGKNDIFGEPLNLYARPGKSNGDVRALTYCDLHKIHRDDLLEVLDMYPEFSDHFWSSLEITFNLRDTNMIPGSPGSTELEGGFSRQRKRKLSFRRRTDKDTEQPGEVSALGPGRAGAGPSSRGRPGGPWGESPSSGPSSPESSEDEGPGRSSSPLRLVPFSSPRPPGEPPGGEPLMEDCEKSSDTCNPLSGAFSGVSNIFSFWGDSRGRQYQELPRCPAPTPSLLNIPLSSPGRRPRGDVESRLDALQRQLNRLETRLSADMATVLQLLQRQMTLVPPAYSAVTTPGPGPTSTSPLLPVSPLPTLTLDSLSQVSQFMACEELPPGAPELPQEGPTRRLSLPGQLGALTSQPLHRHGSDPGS
Procedure, shortened: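 hERG-expressing CHO cells on automated QPatch. Holding potential -80 mV, 500 ms step to +20 mV, tail current measured at -50 mV, pulses every 20 s. External solution 4 mM K⁺, 1 mM Mg²⁺, 2 mM Ca²⁺. Effect quantified 4 min after compound application.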

[3] = Apparent permeability across apical to basal side in human Caco2 cells at 10 uM after 90 mins by LC-MS/MS analysis; assay type: ADME, cell-based; conditions: Caco-2
Procedure, shortened: (§1)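 Caco-2 cells grown 21–28 days on polycarbonate inserts. TEER and Lucifer Yellow checked before and after the assay. Compound at 10 µM in HBSS with 25 mM HEPES, pH 7.4, tested A-B and B-A, 37 °C for 90 min. Samples quantified by LC-MS/MS against a standard curve.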

[4] = Efflux ratio in across basolateral to apical side over apical to basolateral side in human Caco2 cells at 10 uM after 90 mins by LC-MS/MS analysis; assay type: ADME, cell-based; conditions: Caco-2; procedure, shortened: as §1
[5] = Protein binding in mouse plasma; assay type: ADME, cell-free; conditions: read-out: PPB (converted)
[6] = Protein binding in rat plasma; assay type: ADME, cell-free; conditions: read-out: PPB (converted)
[7] = Half life in rat liver microsomes at 1 uM preincubated for 10 mins followed by NADPH addition and measured up to 60 mins by LC-MS/MS analysis; assay type: ADME, Microsome; conditions: time <=70 min
[8] = Intrinsic clearance in rat liver microsomes at 1 uM preincubated for 10 mins followed by NADPH addition and measured up to 60 mins by LC-MS/MS analysis; assay type: ADME, Microsome; conditions: time <=70 min, read-out: CLH
[9] = Protein binding in human plasma; assay type: ADME, cell-free; conditions: read-out: PPB
CYP3A4 = CYP3A4 (Homo sapiens, UniProt P08684); assay: Inhibition of CYP3A4 in human liver microsomes using midazolam as substrate at 10 uM preincubated for 10 mins followed by NADPH addition and measured after 10 mins by LC-MS/MS analysis relative to control; assay type: ADME; conditions: probe midazolam, time 20 min
Chain of CYP3A4 (P08684 whole entry): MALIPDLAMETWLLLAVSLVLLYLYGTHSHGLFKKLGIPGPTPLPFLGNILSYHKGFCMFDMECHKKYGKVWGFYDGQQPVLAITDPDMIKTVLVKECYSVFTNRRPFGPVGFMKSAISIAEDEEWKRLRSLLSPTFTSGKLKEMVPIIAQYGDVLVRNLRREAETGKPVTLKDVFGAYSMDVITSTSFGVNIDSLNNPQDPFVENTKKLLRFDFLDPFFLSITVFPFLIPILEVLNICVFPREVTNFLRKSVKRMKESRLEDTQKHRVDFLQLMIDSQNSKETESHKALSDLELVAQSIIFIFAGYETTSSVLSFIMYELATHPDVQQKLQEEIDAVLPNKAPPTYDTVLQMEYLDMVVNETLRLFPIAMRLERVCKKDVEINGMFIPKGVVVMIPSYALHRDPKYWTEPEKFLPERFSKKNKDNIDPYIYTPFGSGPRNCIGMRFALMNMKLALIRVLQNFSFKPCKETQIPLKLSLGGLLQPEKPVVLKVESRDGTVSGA
Procedure, shortened: (§2)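 Human liver microsomes 0.2 mg/mL in 100 mM phosphate, pH 7.4, compound 10 µM, probe substrate midazolam 1 µM (CYP3A4) or dextromethorphan 5 µM (CYP2D6). After a 10 min preincubation, reaction started with 1 mM NADPH, 37 °C for 10 min, then stopped with cold acetonitrile. Metabolites quantified by LC-MS/MS. Triplicate incubations.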

[10] = target: T2, C-C chemokine receptor type 6 (Homo sapiens) (UniProt P51684); assay: Antagonist activity at CCR6 in human CD4-positive cells assessed as inhibition of CCL20-induced calcium signal up to 10000 nM by FLIPR assay; assay type: functional, cell-based; conditions: CD4+ve Th, dose nM <=10000
T2 sequence (whole entry): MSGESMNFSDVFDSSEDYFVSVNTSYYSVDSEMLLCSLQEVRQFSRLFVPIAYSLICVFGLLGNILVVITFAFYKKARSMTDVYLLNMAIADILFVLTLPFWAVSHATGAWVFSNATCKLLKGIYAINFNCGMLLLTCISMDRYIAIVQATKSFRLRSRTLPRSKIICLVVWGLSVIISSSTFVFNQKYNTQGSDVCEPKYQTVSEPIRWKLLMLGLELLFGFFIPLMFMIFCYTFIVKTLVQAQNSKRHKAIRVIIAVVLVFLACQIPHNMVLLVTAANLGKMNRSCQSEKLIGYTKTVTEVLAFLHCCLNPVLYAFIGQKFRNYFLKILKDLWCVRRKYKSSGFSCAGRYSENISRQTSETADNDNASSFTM
Procedure, shortened: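 Cryopreserved activated human CD4+ CCR6-enriched T cells at 2.5×10^6/mL in HBSS/20 mM HEPES/0.005% P-104, loaded with Calcium 4 dye. Compound final 10 µM to 0.035 nM in 0.5% DMSO, followed by CCL20 stimulation. Calcium flux read on FLIPR Tetra. % effect taken relative to on-plate controls; IC50 from a four-parameter logistic fit.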

[11] = target: T3, C-X-C chemokine receptor type 1 (Homo sapiens) (UniProt P25024); assay: Antagonist activity at CXCR1 (unknown origin) stably expressed in HEK293 cells assessed as reduction in IL-8-induced intracellular calcium change up to 10000 nM incubated for 15 mins followed by IL-8-stimulation and measured after 15 mins by cAMP-d2/Eu-Anti-cAM based fluorescence assay; assay type: functional, cell-based; conditions: dose nM <=10000, time 30.0 min, in the assay text read “intracellular cAMP change” for “intracellular calcium change”
T3 sequence (whole entry): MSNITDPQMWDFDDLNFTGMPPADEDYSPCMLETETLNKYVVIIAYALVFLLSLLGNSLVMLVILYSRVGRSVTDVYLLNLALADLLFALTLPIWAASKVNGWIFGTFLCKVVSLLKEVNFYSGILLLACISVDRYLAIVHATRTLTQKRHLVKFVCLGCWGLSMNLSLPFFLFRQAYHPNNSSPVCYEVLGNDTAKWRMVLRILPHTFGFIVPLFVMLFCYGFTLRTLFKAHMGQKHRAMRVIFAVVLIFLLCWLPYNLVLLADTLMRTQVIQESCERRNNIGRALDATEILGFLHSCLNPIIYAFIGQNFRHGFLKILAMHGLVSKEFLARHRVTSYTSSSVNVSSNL
Procedure, shortened: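 HEK293 cells overexpressing CXCR1, trypsin-dissociated, 2000 cells/well. Compound in a 10-point 4-fold series, 15 min at rt, then forskolin 4.4 µM plus IL-8 100 nM (in the added solution) for 15 min at rt. cAMP measured with cAMP-d2/Eu-anti-cAMP HTRF, 60 min at rt, read at 665/615 nm.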

[12] = target: T1, C-X-C chemokine receptor type 4; assay: Antagonist activity at CXCR4 in human CD4-positive T cells assessed as inhibition of CXCL12-induced calcium signal incubated for 20 mins by FLIPR assay; assay type: functional, cell-based, CD4+ve Th
Target sequence in this assay (P61073 whole entry): as the sequence (P61073 whole entry) above

MEF = assay: Cytotoxicity against MEF cells assessed as reduction in cell viability up to 1000 nM by CellTiter-Glo assay; assay type: cell-based; conditions: mouse
Procedure, shortened: (§3)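 Cell viability measured with CellTiter-Glo ATP luminescence at compound concentrations up to 1000 nM.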

CYP2D6 = CYP2D6 (Homo sapiens, UniProt P10635); assay: Inhibition of CYP2D6 in human liver microsomes using dextromethorphan as substrate at 10 uM preincubated for 10 mins followed by NADPH addition and measured after 10 mins by LC-MS/MS analysis relative to control; assay type: ADME; conditions: probe dextromethorphan, time 20 min; procedure, shortened: as §2
Chain of CYP2D6 (P10635 whole entry): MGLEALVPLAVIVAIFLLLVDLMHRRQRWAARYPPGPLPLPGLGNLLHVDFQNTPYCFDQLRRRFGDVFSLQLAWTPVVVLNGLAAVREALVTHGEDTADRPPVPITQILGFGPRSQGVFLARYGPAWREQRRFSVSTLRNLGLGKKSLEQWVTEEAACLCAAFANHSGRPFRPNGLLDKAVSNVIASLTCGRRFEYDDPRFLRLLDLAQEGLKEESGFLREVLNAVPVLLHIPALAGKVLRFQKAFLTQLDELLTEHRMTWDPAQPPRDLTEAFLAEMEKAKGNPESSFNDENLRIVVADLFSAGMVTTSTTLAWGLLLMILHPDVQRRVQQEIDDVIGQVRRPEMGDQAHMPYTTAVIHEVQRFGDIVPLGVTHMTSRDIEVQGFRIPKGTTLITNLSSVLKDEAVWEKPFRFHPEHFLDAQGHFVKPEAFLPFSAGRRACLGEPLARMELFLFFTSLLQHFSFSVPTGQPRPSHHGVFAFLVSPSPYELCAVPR

Hepa1-6 = assay: Cytotoxicity against […] cells assessed as reduction in cell viability up to 1000 nM by CellTiter-Glo assay; assay type: functional, cell-based; conditions: dose nM <=1000
L929 = assay: Cytotoxicity against mouse L929 cells assessed as reduction in cell viability up to 1000 nM by CellTiter-Glo assay; assay type: cell-based
MDA-MB-231 = assay: Cytotoxicity against human MDA-MB-231 cells assessed as reduction in cell viability up to 1000 nM by CellTiter-Glo assay; assay type: functional, cell-based; conditions: dose nM <=1000; procedure, shortened: as §3
[13] = target: T1, C-X-C chemokine receptor type 4; assay: Antagonist activity at CXCR4 in human MDA-MB-231 cells assessed as inhibition of CXCL12-mediated chemotaxis at 100 nM after 22 hrs by transwell assay; conditions: filed as antagonist
Target sequence in this assay (P61073 whole entry, looked up): as the sequence (P61073 whole entry) above

SMILES	IC50 [1]	further results
Cc1nc(CN(C)[C@H]2CCCc3cccnc32)cc(N2C[C@@H](C)N(C)[C@@H](C)C2)n1	8.3 nM	
CCOc1nc(CN(C)C2CCCc3cccnc32)cc(N2CCN(C)CC2)n1 (racemic)	78 nM	
CC(C)Nc1nc(CN(C)C2CCCc3cccnc32)cc(N2CCN(C)CC2)n1 (racemic)	930 nM	
CCN(Cc1cc(N2CCN(C)CC2)nc(C)n1)C1CCCc2cccnc21 (racemic)	17 nM	
Cc1nc(CN(C)[C@H]2CCCc3cccnc32)cc(N2CCN(C3COC3)CC2)n1	130 nM	
CC(C)Oc1nc(CN(C)C2CCCc3cccnc32)cc(N2CCN(C)CC2)n1 (racemic)	151 nM	
CNc1nc(CN(C)C2CCCc3cccnc32)cc(N2CCN(C)CC2)n1 (racemic)	58 nM	
Cc1nc(CN(C)[C@H]2CCCc3cccnc32)cc(N2CCN(C3CC3)CC2)n1	70 nM	
CN1CCN(c2cc(CN(C)[C@H]3CCCc4cccnc43)nc(C(F)(F)F)n2)CC1	293 nM	
Cc1nc(CN(C)[C@H]2CCCc3cccnc32)cc(N2CCN(C)[C@@H](C)C2)n1	14 nM	
Cc1nc(CN(C)[C@H]2CCCc3cccnc32)cc(NCCCN2CCOCC2)n1	36 nM	
Cc1nc(CN(C)[C@H]2CCCc3cccnc32)cc(N2CCN(C)C[C@@H]2C)n1	14 nM	
Cc1nc(CN(C)[C@H]2CCCc3cccnc32)cc(N2CCN3CCC[C@@H]3C2)n1	30 nM	
CN1CCN(c2cc(CN(C)C3CCCc4cccnc43)nc(N(C)C)n2)CC1 (racemic)	> 10000 nM	
CCc1nc(CN(C)C2CCCc3cccnc32)cc(N2CCN(C)CC2)n1 (racemic)	25 nM	
CN1CCN(c2cc(CN(C)C3CCCc4cccnc43)nc(-c3cnn(C)c3)n2)CC1 (racemic)	1290 nM	
CCNc1nc(CN(C)C2CCCc3cccnc32)cc(N2CCN(C)CC2)n1 (racemic)	105 nM	
Cc1nc(CN(C)[C@H]2CCCc3cccnc32)cc(N2CCN(C)C[C@H]2C)n1	21 nM	
COc1nc(CN(C)C2CCCc3cccnc32)cc(N2CCN(C)CC2)n1 (racemic)	25 nM	

SMILES	IC50 [1]	further results
CN1CCN(c2cc(CN(C)C3CCCc4cccnc43)nc(N3CCCC3)n2)CC1 (racemic)	> 10000 nM	
Cc1nc(CN(C)[C@H]2CCCc3cccnc32)cc(N2CCN(C)CC2)n1	8.8 nM	IC50 [2]: 8000 nM; Papp A→B at 1.5 h, 10 µM [3]: 27 ×10⁻⁶ cm/s; efflux ratio at 1.5 h, 10 µM [4]: 0.86; fraction unbound [5]: 0.11; fraction unbound [6]: 0.18; half-life at 1 µM [7]: 1.6 min; CLint scaled at 1 µM [8]: 1570 mL/min/kg; fraction unbound [9]: 0.01; inhibition at 10 min, 10 µM (CYP3A4): 48%; Activity [10]: inactive; Activity [11]: inactive; IC50 [12]: 0.02 nM; Activity (MEF): Non-Toxic; inhibition at 10 min, 10 µM (CYP2D6): 57%; Activity (Hepa1-6): inactive; Activity (L929): Non-Toxic; Activity (MDA-MB-231): inactive; Activity [13]: Active
CN1CCN(c2cc(CN(C)C3CCCc4cccnc43)nc(N)n2)CC1 (racemic)	23 nM	
CN1CCN(c2cc(CN(C)C3CCCc4cccnc43)nc(N3CCOCC3)n2)CC1 (racemic)	2440 nM	
Cc1nc(CN(C)C2CCCc3cccnc32)c(F)c(N2CCN(C)CC2)n1 (racemic)	12 nM	
Cc1nc(CN(C)[C@H]2CCCc3cccnc32)cc(N(C)CCO)n1	> 10000 nM	
Cc1nc(CN(C)[C@H]2CCCc3cccnc32)cc(N2CCC(N3CCN(C)CC3)CC2)n1	96 nM	
Cc1nc(CN(C)[C@H]2CCCc3cccnc32)cc(N2CCN3CCC[C@H]3C2)n1	18 nM	
Cc1nc(CN(C)[C@H]2CCCc3cccnc32)cc(NCCN2CCOCC2)n1	66 nM	
Cc1nc(CN(CC2CC2)C2CCCc3cccnc32)cc(N2CCN(C)CC2)n1 (racemic)	51 nM	
Cc1nc(CN(C)C2CCCc3cccnc32)c(C#N)c(N2CCN(C)CC2)n1 (racemic)	33 nM	
CN1CCN(c2cc(CN(C)C3CCCc4cccnc43)nc(C3CC3)n2)CC1 (racemic)	23 nM	
Cc1nc(CN(C)C2CCCc3cccnc32)cc(N2CCN(C)CC2)n1 (racemic)	12 nM	
CN1CCN(c2cc(CN(C)C3CCCc4cccnc43)nc(-c3ccccc3)n2)CC1 (racemic)	2890 nM	
CN1CCN(c2cc(CN(C)C3CCCc4cccnc43)nc(N(C)CCO)n2)CC1 (racemic)	792 nM	
CC(C)c1nc(CN(C)C2CCCc3cccnc32)cc(N2CCN(C)CC2)n1 (racemic)	256 nM	
Cc1nc(CN(C)[C@H]2CCCc3cccnc32)cc(N2CCN(C)[C@H](C)C2)n1	8.3 nM	
CCN1CCN(c2cc(CN(C)[C@H]3CCCc4cccnc43)nc(C)n2)CC1	10 nM	
Cc1nc(CN(C)[C@H]2CCCc3cccnc32)cc(N2CCC(N3CCOCC3)CC2)n1	101 nM	
